From article PMC6904115 (Neuropharmacology, 2019)
Entries after “also recorded” stand apart in the source; their conditions may differ.

How the values were obtained:
Y1 receptor [1] = molecular target: T1, Y1 receptor (Rattus norvegicus, UniProt P21555); type: cell-based; conditions: with 100 nM NPY; each inhibitor 10 μM; 35 °C, 10 min
T1 sequence (P21555 1-382): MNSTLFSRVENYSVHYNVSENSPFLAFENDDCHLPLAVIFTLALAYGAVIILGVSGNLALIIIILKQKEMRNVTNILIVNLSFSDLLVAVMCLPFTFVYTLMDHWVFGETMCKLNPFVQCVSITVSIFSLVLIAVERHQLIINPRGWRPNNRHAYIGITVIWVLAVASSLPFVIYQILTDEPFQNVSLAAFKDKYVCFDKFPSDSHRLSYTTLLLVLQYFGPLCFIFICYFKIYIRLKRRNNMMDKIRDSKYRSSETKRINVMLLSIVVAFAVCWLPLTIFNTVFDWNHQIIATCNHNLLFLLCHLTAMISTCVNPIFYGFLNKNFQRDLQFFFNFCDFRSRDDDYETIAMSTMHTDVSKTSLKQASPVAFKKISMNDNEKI

Y1 receptor [2] = molecular target: T1, Y1 receptor; type: cell-based
Y1 receptor [3] = molecular target: T1, Y1 receptor; experiment: Y1 receptor internalization; type: cell-based; conditions: for Y1 receptor internalization / NPY release by chemical stimulus, summary: spinal cord slices
Y1 receptor [4] = molecular target: T1, Y1 receptor; experiment: Y1 receptor internalization induced by capsaicin stimulation of the dorsal root; type: cell-based
Procedure, shortened: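 Rat lumbar (L2-L4) slices, 400 μm, keeping one >8 mm dorsal root; recovered 1 h at 35 °C in aCSF (5 mM KCl). Root sealed with grease into side compartment of aCSF + 1 μM capsaicin, 10 min, while slice superfused at 35 °C; 10 min further superfusion, immersion-fixed, 25 μm cryosections, Y1 antiserum 1:500, confocal. Ipsilateral vs contralateral; repeated-measures 2-way ANOVA, Holm-Sidak.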

[5] = tested on: opioid release in spinal cord slices; conditions: cited from earlier work
[6] = tested on: inhibitory interneurons in the dorsal horn; conditions: four classes of inhibitory interneurons; ref Polgar et al. (2013); cited from earlier work
[7] = tested on: substance P release in the dorsal horn; conditions: ref Chen et al., cited from earlier work
MOR = conditions: ref Song and Marvizon, 2003a; cited from earlier work
NK1R = conditions: compared with endogenous opioids; ref Marvizon et al., 2003b; cited from earlier work

Ile-Pro-Ile
effect on NPY-induced Y1 receptor internalization (Y1 receptor [1]): did not significantly increase NPY-induced Y1 receptor internalization

ω-conotoxin MVIIC
effect on electrically evoked Y1 receptor internalization, ipsilateral (Y1 receptor [2]): decreased

N#Cc1cc2[nH]c(=O)c(=O)[nH]c2cc1[N+](=O)[O-] [CNQX]
effect on capsaicin-induced Y1R internalization (Y1 receptor [3]; 10 μM CNQX with 1 μM capsaicin, 10 min, whole slice): decreased the Y1R internalization induced by capsaicin to near control levels
effect on dorsal root capsaicin-induced Y1 internalization (Y1 receptor [4]; slice superfused with 10 μM CNQX 10 min, 1 μM capsaicin on dorsal root): blocked; also recorded: eliminated the effect of capsaicin

[Cl-].[K+] [KCl]
neurons with Y1 receptor internalization, KCl (Y1 receptor [3]; 30 mM KCl 2 min, then 8 min aCSF, 35 °C): > 80%
Y1 receptor internalization / NPY release by chemical stimulus, summary (Y1 receptor [3]): induced Y1 receptor internalization
opioid release by KCl ([5]; 30 mM KCl, 2 min, spinal cord slices, ref Chen et al., 2008): induced abundant opioid release

COc1cc(CNC(=O)CCCC/C=C/C(C)C)ccc1O [capsaicin]
neurons with Y1 receptor internalization, capsaicin (Y1 receptor [3]; 1 μM capsaicin, 10 min, whole slice, 35 °C): approximately 50%
Y1 receptor internalization / NPY release by chemical stimulus, summary (Y1 receptor [3]): induced Y1 receptor internalization
Y1 receptor internalization by dorsal root capsaicin (Y1 receptor [4]; 1 μM capsaicin on dorsal root (side chamber), 10 min): induced NPY release; also recorded: evoked substantial Y1 receptor internalization, which was significantly higher than in control slices
opioid release by capsaicin ([5]; dorsal horn, ref Song and Marvizon, 2003b): not opioid release
pERK induction [6]: induced pERK only in the galanin and NPY neurons

Nc1ncnc2c1nc(Br)n2[C@@H]1O[C@@H]2COP(=O)(O)O[C@H]2[C@H]1O [8-Br-cAMP, 8-bromoadenosine-3′,5′-cyclic monophosphate]
substance P release by cell-permeable cAMP analogs ([7]; dorsal horn, 2018): induce substance P release

Leu-enkephalin
reduction by peptidases of potency to induce MOR internalization (MOR): two orders of magnitude

CC1(C)C(=O)N=C2C1=C(O)C(=O)c1ccccc12 [BVT948, 4-hydroxy-3,3-dimethyl-2H-benz[g]indole-2,5(3H)-dione]
Y1 receptor internalization after BVT948 preincubation and NMDA+D-Ser (Y1 receptor [3]; 10 μM BVT948 60 min, then 10 μM NMDA + D-serine 2 min, 8 min aCSF): also released NPY
substance P release by BVT948 ([7]; 2014b, Chen et al., 2010): increases substance P release

CC(N)C(=O)N1CCCC1C#N (stereo not drawn) [Ala-Pyrr-CN, alanine-pyrrolidine-nitrile]
effect on NPY-induced Y1 receptor internalization (Y1 receptor [1]): did not significantly increase NPY-induced Y1 receptor internalization

substance P
cleavage by peptidases (NK1R): much less readily

formalin
pERK induction [6]: induced pERK only in the galanin and NPY neurons

O=C(Nc1ncnc2c1ncn2[C@@H]1O[C@@H]2COP(=O)(O)OC2C1O)c1ccccc1 (stereo in doubt) [6-Bnz-cAMP, 6-benzoyl-3′,5′-cyclic monophosphate]
Y1 receptor internalization by protein kinase A activator (Y1 receptor [3]; 10 nM, 60 min, 35 °C): induced a substantial amount of Y1 receptor internalization
Y1 receptor internalization / NPY release by chemical stimulus, summary (Y1 receptor [3]): induced Y1 receptor internalization
